Consider 25 compounds from ChEMBL document CHEMBL1154729, “Discovery of novel antitubercular 2,10-dihydro-4aH-chromeno[3,2-c]pyridin-3-yl derivatives” (Eur J Med Chem, 2010).

Assay [1] concerns Mycobacterium tuberculosis. Briefly: Antimycobacterial activity against Mycobacterium tuberculosis H37Rv by agar dilution method. The assay is classed as functional. Summed up: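 Agar dilution MIC on Middlebrook 7H11 agar supplemented with OADC, following NCCLS-like procedure; determined in duplicate.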
For orientation: In agar dilution the substance is mixed into plates at graded concentrations.

Assay [2] deals with Vero. Briefly: Cytotoxicity against african green monkey Vero cells after 72 hrs by MTT assay. It is filed as cell-based. The note with it: Chlorocebus sabaeus. Summed up:
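Vero monkey kidney cells exposed to compounds by serial double dilution up to 62.5 µg/mL for 72 h. Viability read from cellular MTT conversion to formazan (Cell Titer 96 non-radioactive proliferation assay); IC50 reported.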
(Formazan colour is commonly taken as a measure of viable cells.)

In assay [3] the test system is Mycobacterium tuberculosis. Briefly: Antimycobacterial activity against Mycobacterium tuberculosis ATCC 35801 infected in CD1 mouse assessed as bacterial load in spleen at 25 mg/kg, ip administered 10 days postinfection for 10 days measured after 35 days of infection (Rvb=9.02 +/- 0.21 log CFU). The assay is classed as functional. The note with it: route intraperitoneal.

In assay [4] the test system is Mycobacterium tuberculosis. In words: Antimycobacterial activity against Mycobacterium tuberculosis ATCC 35801 infected in CD1 mouse assessed as bacterial load in lungs at 25 mg/kg, ip administered 10 days postinfection for 10 days measured after 35 days of infection (Rvb=7.99 +/- 0.16 log CFU). The conditions noted are these: route intraperitoneal. The assay is classed as functional.

Assay [5] can be described thus: Selectivity index, ratio of IC50 for african green monkey Vero cells to MIC for Mycobacterium tuberculosis H37Rv. The assay is classed as functional.

In brackets after ≈: the same amount, converted by molar mass.

By MIC is commonly meant the lowest concentration that inhibits growth of the organism. One may read the IC50 as the concentration needed to halve the response being measured. As for `Cc1ccc2ccc(C(=O)NCC3=C[C@@H]4Oc5ccccc5C(=O)C4=CN3c3ncccc3C)cc2c1`, the minimum inhibitory concentration (MIC) in assay [1] is 0.41 µM (≈ 0.2 µg/mL). The same compound returned an IC50 in assay [2] of over 128 µM.
Take `Cc1ccc(C(=O)NCC2=C[C@@H]3Oc4ccccc4C(=O)C3=CN2c2ncccc2C)cc1`: the minimal inhibitory concentration (MIC) in assay [1] came out at 1.78 µM (≈ 0.779 µg/mL). Further, the IC50 in assay [2] was over 143 µM.
Take `O=C(NCC1=C[C@@H]2Oc3ccccc3C(=O)C2=CN1c1ncc(Br)cc1Br)c1cccc(Cl)c1`: in assay [1], the minimal inhibitory concentration (MIC) was 5.2 µM (≈ 3.13 µg/mL). The same compound gave a half-maximal inhibitory concentration (IC50) in assay [2] of 104 µM.
The corresponding values for `O=C(NCC1=C[C@@H]2Oc3ccccc3C(=O)C2=CN1c1ncc(Br)cc1Br)c1ccc2ccccc2c1` are 2.52 µM (≈ 1.56 µg/mL) and 101 µM.
With `NNC(=O)c1ccncc1` [ISONIAZID], the minimal inhibitory concentration (MIC) in assay [1] was found to be 0.36 µM (≈ 0.0494 µg/mL). Also, the log10cfu in assay [3] was determined as 4.71; in assay [4], 5.86. In addition, in assay [2], the IC50 was over 456 µM.
Consider `Cc1cccnc1N1C=C2C(=O)c3ccccc3O[C@H]2C=C1CNC(=O)c1cccc(Cl)c1`, for which, in assay [1], the MIC was 1.7 µM (≈ 0.778 µg/mL). In assay [2], this compound yielded an IC50 of over 136 µM.
As for `O=C(NCC1=C[C@@H]2Oc3ccccc3C(=O)C2=CN1c1ncc(Br)cc1Br)c1ccccc1`, 11 µM (≈ 6.25 µg/mL) was the least that counted as inhibitory in assay [1] (MIC).
Compound `Cc1cccnc1N1C=C2C(=O)c3ccccc3O[C@H]2C=C1CNC(=O)c1ccc(Cl)cc1` showed an MIC in assay [1] of 1.7 µM (≈ 0.778 µg/mL). This compound also showed a 50% inhibitory concentration (IC50) in assay [2] of 136 µM.
As for `CO[C@H]1/C=C/O[C@@]2(C)Oc3c(C)c(O)c4c(O)c(c(/C=N/N5CCN(C)CC5)c(O)c4c3C2=O)NC(=O)/C(C)=C\C=C\[C@H](C)[C@H](O)[C@@H](C)[C@@H](O)[C@@H](C)[C@H](OC(C)=O)[C@@H]1C` [RIFAMPIN], inhibition of growth in assay [1] (MIC) required 0.12 µM (≈ 0.0988 µg/mL). Also, the IC50 in assay [2] was over 75.9 µM.
In turn, `Cc1ccc(C(=O)NCC2=C[C@@H]3Oc4ccccc4C(=O)C3=CN2c2ncc(Br)cc2Br)cc1` yielded an MIC in assay [1] of 5.38 µM (≈ 3.13 µg/mL).
Consider `O=C(NCC1=C[C@@H]2Oc3ccccc3C(=O)C2=CN1c1ncc(Br)cc1Br)c1ccc(Cl)cc1`, for which the lowest concentration to inhibit growth in assay [1] (MIC) was 2.95 µM (≈ 1.77 µg/mL). Further, the IC50 in assay [2] is over 104 µM.
The corresponding values for `COc1ccc(C(=O)NCC2=C[C@@H]3Oc4ccccc4C(=O)C3=CN2c2ncccc2C)cc1` are 1.72 µM (≈ 0.78 µg/mL) and over 138 µM.
The compound `Cc1cccnc1N1C=C2C(=O)c3ccccc3O[C@H]2C=C1CNC(=O)c1ccccc1` displayed a minimal inhibitory concentration (MIC) in assay [1] of 7.36 µM (≈ 3.12 µg/mL). This compound also displayed an IC50 in assay [2] of over 148 µM.
For `Cc1cccnc1N1C=C2C(=O)c3ccccc3O[C@H]2C=C1CNC(=O)COc1ccccc1`, the lowest concentration to inhibit growth in assay [1] (MIC) was 13.8 µM (≈ 6.25 µg/mL).
`Cc1cccnc1N1C=C2C(=O)c3ccccc3O[C@H]2C=C1CNC(=O)c1ccc2ccccc2c1` returned an MIC in assay [1] of 0.84 µM (≈ 0.398 µg/mL). This compound displayed a concentration for half-maximal inhibition (IC50) in assay [2] of 142 µM.
The corresponding values for `Cc1ccc2ccc(C(=O)NCC3=C[C@@H]4Oc5ccccc5C(=O)C4=CN3c3ncc(Br)cc3Br)cc2c1` are 1.23 µM (≈ 0.777 µg/mL) and 99 µM.
`CCc1ccc(C(=O)NCC2=C[C@@H]3Oc4ccccc4C(=O)C3=CN2c2ncccc2C)cc1` gave a minimum inhibitory concentration (MIC) in assay [1] of 0.22 µM (≈ 0.0993 µg/mL). Besides, the “Selectivity Index” value in assay [5] turned out to be 629. Further, the log10cfu in assay [3] amounted to 6.08; in assay [4], 6.88. Also, in assay [2], the 50% inhibitory concentration (IC50) is over 138 µM.
For the compound `COc1ccc(C(=O)NCC2=C[C@@H]3Oc4ccccc4C(=O)C3=CN2c2ncc(Br)cc2Br)cc1`, the MIC in assay [1] came to 10.5 µM (≈ 6.25 µg/mL).
`CC1COc2c(N3CCN(C)CC3)c(F)cc3c(=O)c(C(=O)O)cn1c23` (centres undefined) [OFLOXACIN] had an MIC in assay [1] of 2.13 µM (≈ 0.77 µg/mL). The compound further yielded an IC50 in assay [2] of over 155 µM.
Regarding `O=C(NCC1=C[C@@H]2Oc3ccccc3C(=O)C2=CN1c1ncc(Br)cc1Br)c1ccc(F)cc1`, the lowest concentration to inhibit growth in assay [1] (MIC) was 10.7 µM (≈ 6.24 µg/mL).
For `O=C(NCC1=C[C@@H]2Oc3ccccc3C(=O)C2=CN1c1ncc(Br)cc1Br)c1ccc(Cl)c(Cl)c1`, the MIC in assay [1] came to 9.82 µM (≈ 6.25 µg/mL). This compound had a 50% inhibitory concentration (IC50) in assay [2] of 50.7 µM.
The like results for `CC[C@@H](CO)NCCN[C@@H](CC)CO` [ETHAMBUTOL] were, in that order, 7.63 µM (≈ 1.56 µg/mL) and over 306 µM.
In assay [1], `CCc1ccc(C(=O)NCC2=C[C@@H]3Oc4ccccc4C(=O)C3=CN2c2ncc(Br)cc2Br)cc1` had a minimal inhibitory concentration (MIC) of 2.6 µM (≈ 1.55 µg/mL). The compound further returned an IC50 in assay [2] of 105 µM.
`O=C(COc1ccccc1)NCC1=C[C@@H]2Oc3ccccc3C(=O)C2=CN1c1ncc(Br)cc1Br` gave an MIC in assay [1] of 10.5 µM (≈ 6.25 µg/mL).
Take `Cc1cccnc1N1C=C2C(=O)c3ccccc3O[C@H]2C=C1CNC(=O)c1ccc(F)cc1`: inhibition of growth in assay [1] (MIC) required 7.09 µM (≈ 3.13 µg/mL). For the same compound, the IC50 in assay [2] is over 142 µM.
